Assay results: ChEMBL document CHEMBL2062525, “Substituted 3-(5-imidazo[2,1-b]thiazolylmethylene)-2-indolinones and analogues: synthesis, cytotoxic activity, and study of the mechanism of action” (J Med Chem, 2012)
The source made the active and inactive calls.

Experiments:
[1] = target: c-Jun N-terminal kinase, JNK (Homo sapiens) (UniProt P45983+P53779+P45984); test: Inhibition of JNK phosphorylation at Thr183/Tyr185 in human HeLa cells at 1 uM after 3 hrs by Western blotting analysis; format: cell-based
How it was run: (§1)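 HeLa cells in RPMI 1640 with 10% FBS, treated 3 h at 1 μM. Lysates centrifuged 15,000 × g 15 min; 80 μg protein per lane by SDS-PAGE, nitrocellulose transfer, phospho-specific and total primary antibodies, peroxidase anti-rabbit secondary, ECL chemiluminescence.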

[2] = tested on: HT-29; test: Induction of apoptosis in human HT-29 cells assessed as increase in caspase activity at 500 nM after 48 hrs by fluorometry; format: functional, cell-based
How it was run: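 Cells exposed 48 h to 500 nM; DEVD-cleaving caspase (DEVDase) activity measured fluorometrically in cell extracts; mean ± s.e.m. of four determinations.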

[3] = Inhibition of bovine brain tubulin assembly after 20 mins; design: species or system Bos taurus
[4] = tested on: HT-29; test: Induction of cell cycle arrest in human HT-29 cells assessed as increase in p21 expression after 24 hrs by immunofluorescence confocal microscopy; format: functional, cell-based
How it was run: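 On coverslips, HT-29 cells were treated 24 h, fixed with 3% paraformaldehyde, permeabilized with 70% ice-cold ethanol, stained with anti-p21 then FITC secondary (1 h, room temperature each), nuclei counterstained with PI; confocal microscopy; representative of three experiments.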

[5] = tested on: HT-29; test: Induction of apoptosis in human HT-29 cells at 100 nM after 24 hrs by trypan blue exclusion assay; format: functional, cell-based
How it was run: (§2)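 HT-29 cells plated at 2×10^4 cells/cm2, treated 24 h in triplicate (DMSO 0.01%; DMSO-only controls); viable cells counted by trypan blue exclusion; mean ± s.e.m. of three determinations.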

[6] = tested on: HT-29; test: Induction of apoptosis in human HT-29 cells assessed as chromatin condensation by propidium iodide staining method; format: functional, cell-based
How it was run: (§3)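 HT-29 cells on glass coverslips (1×10^4 cells/cm2), treated 24 h; fixed in 3% paraformaldehyde, ethanol-permeabilized; nuclei stained with PI and viewed by laser scanning confocal microscopy for chromatin condensation and nuclear fragmentation; representative of three experiments.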

[7] = Cytotoxicity against human CNS cancer cells after 48 hrs; format: functional; settings: Cancer cell lines
How it was run: (§4)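 NCI 60-cell panel subpanel lines; compounds first screened at a single 10−5 M, then those passing threshold tested in five-concentration assay over 10−9 to 10−4 M (some to 10−3 M), 48 h exposure. Growth relative to untreated control measured as cell protein; GI50, TGI and LC50 derived; some values are means of two experiments.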

[8] = target: AMP-activated protein kinase, AMPK (Homo sapiens) (UniProt P54646+O43741+P54619+Q9UGJ0+Q9Y478+Q13131+Q9UGI9); test: Inhibition of AMPK phosphorylation at Thr172 in human HeLa cells at 1 uM after 3 hrs by Western blotting analysis; format: cell-based; how it was run: as §1
[9] = tested on: HT-29; test: Induction of apoptosis in human HT-29 cells assessed as loss of mitochondrial membrane potential after 24 hrs by DiOC6 staining based fluorescence assay; format: functional, cell-based
How it was run: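 Following 24 h treatment at 500 nM, HT-29 cells (1×10^6/mL) were stained with 4 nM DiOC6 for 40 min at 37 °C in the dark, counterstained with PI 5 μg/mL to exclude dead cells; fluorescence by flow cytometry; representative of three to five experiments.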

[10] = tested on: HT-29; test: Induction of apoptosis in human HT-29 cells assessed as increase in BAX level in mitochondria after 24 hrs by confocal laser microscopic analysis; format: functional, cell-based
How it was run: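 HT-29 cells treated 24 h with 500 nM; loaded with 150 nM MitoTracker Red CM-H2XRos for 10 min at 37 °C, then fixed, permeabilized, probed with anti-Bax plus FITC secondary (1 h each, room temperature). Confocal microscopy; colocalization with mitochondria seen as orange pixels.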

[11] = Cytotoxicity against human ovarian cancer cells after 48 hrs; format: functional; settings: Cancer cell lines; how it was run: as §4
[12] = tested on: NSCLC; test: Cytotoxicity against human NSCLC cells after 48 hrs; format: functional; how it was run: as §4
[13] = tested on: HT-29; test: Induction of apoptosis in human HT-29 cells assessed as nuclear fragmentation by propidium iodide staining method; format: functional, cell-based; how it was run: as §3
[14] = organism: Bos taurus; test: Displacement of [3H]colchicine from bovine brain tubulin at 5 uM after 10 mins
[15] = tested on: HT-29; test: Induction of apoptosis in human HT-29 cells assessed as increase in early apoptotic cells after 24 hrs by annexin-V-FLUOS and propidium iodide staining based flow cytometry (reference value: 3.9%); format: functional
[16] = Cytotoxicity against human melanoma cells after 48 hrs; format: functional; settings: Melanoma cell; for CC50: read-out: LC50 (the source's name); how it was run: as §4
[17] = Cytotoxicity against human breast cancer cells after 48 hrs; format: functional; settings: Cancer cell lines; how it was run: as §4
[18] = Cytotoxicity against human prostate cancer cells after 48 hrs; format: functional; settings: Cancer cell lines
How it was run: (§5)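 NCI 60-cell panel (subpanels include leukemia and prostate). […] Percent growth relative to untreated control; some repeats averaged over two experiments.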

[19] = target: Mitogen-activated protein kinase; ERK1/ERK2 (Homo sapiens) (UniProt P27361+P28482); test: Inhibition of ERK1/2 phosphorylation at Thr202/Tyr204 in human HeLa cells at 1 uM after 3 hrs by Western blotting analysis; format: cell-based; how it was run: as §1
Sequence of Mitogen-activated protein kinase; ERK1/ERK2 (Homo sapiens) (P27361 whole entry, looked up): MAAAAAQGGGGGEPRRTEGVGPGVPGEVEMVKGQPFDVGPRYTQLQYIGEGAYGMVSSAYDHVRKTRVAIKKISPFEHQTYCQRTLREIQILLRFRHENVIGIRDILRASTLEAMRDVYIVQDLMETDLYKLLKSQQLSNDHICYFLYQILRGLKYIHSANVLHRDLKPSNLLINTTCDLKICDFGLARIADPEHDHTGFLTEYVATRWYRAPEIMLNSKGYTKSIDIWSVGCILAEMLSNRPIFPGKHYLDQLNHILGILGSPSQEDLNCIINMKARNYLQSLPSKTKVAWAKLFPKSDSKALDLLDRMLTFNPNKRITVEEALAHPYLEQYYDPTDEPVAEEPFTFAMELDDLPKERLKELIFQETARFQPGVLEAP
Sequence of Mitogen-activated protein kinase; ERK1/ERK2 (Homo sapiens) (P28482 whole entry, looked up): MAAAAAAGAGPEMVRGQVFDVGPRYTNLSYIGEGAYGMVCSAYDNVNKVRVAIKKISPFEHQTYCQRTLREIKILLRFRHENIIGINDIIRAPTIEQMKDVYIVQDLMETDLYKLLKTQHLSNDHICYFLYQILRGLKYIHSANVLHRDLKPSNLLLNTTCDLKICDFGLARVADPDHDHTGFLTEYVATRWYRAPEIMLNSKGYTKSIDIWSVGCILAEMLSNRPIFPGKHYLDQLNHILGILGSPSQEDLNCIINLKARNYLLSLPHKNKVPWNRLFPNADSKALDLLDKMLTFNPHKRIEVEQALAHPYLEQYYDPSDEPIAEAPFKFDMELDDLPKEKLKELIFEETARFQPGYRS

[20] = tested on: HeLa; test: Inhibition of Akt phosphorylation at ser473 in human HeLa cells at 1 uM after 3 hrs by Western blotting analysis; format: cell-based; how it was run: as §1
[21] = tested on: HT-29; test: Induction of apoptosis in human HT-29 cells at 500 nM after 24 hrs by trypan blue exclusion assay; format: functional, cell-based; how it was run: as §2
[22] = tested on: HT-29; test: Cell cycle arrest in human HT-29 cells assessed as increase of cell population at G2/M phase at 500 nM after 24 hrs by flow cytometry; format: functional, cell-based
How it was run: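 HT-29 cells in RPMI 1640 with 10% FBS, 2 mM L-glutamine, 37 °C, 5% CO2; treated 24 h, DMSO 0.01% in medium. Fixed in 70% ethanol at −20 °C ≥12 h, RNase A (10 μg/mL) 30 min at 37 °C, DNA stained with PI (50 μg/mL), flow cytometry; one experiment representative of three.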

[23] = Cytotoxicity against human renal cancer cells after 48 hrs; format: functional; settings: Cancer cell lines; for CC50: read-out: LC50 (the source's name); how it was run: as §4
[24] = Cytotoxicity against human leukemia cells after 48 hrs; format: functional; settings: Leukemia cell; how it was run: as §5
[25] = target: Serine/threonine-protein kinase mTOR (Homo sapiens) (UniProt P42345); test: Inhibition of mTOR phosphorylation at ser2448 in human HeLa cells at 1 uM after 3 hrs by Western blotting analysis; format: cell-based; how it was run: as §1
[26] = Cytotoxicity against human COLON cells after 48 hrs; format: functional; how it was run: as §4
[27] = target: MAP kinase p38 (Homo sapiens) (UniProt O15264+Q15759+Q16539+P53778); test: Inhibition of p38 phosphorylation at Thr180/Tyr182 in human HeLa cells at 1 uM after 3 hrs by Western blotting analysis; format: cell-based; how it was run: as §1
[28] = tested on: HT-29; test: Induction of apoptosis in human HT-29 cells assessed as increase in mitochondrial ROS production by dihydroethidium staining based flow cytometry; format: functional, cell-based
How it was run: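 ROS read-out: HT-29 cells treated 24 h with 500 nM, then loaded with 5 μM dihydroethidium for 30 min at 37 °C; superoxide-derived red fluorescence measured by flow cytometry with logarithmic amplification; representative of three to five experiments.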

Cc1cn2c(/C=C3/C(=O)Nc4c3ccc3ccccc43)c(C)nc2s1
inhibition [1]: inactive | Activity [2]: Active | IC50 [3]: 5.3 µM | Activity [4]: Active | Activity [5]: Active | Activity [6]: Active | GI50 [7]: 0.17 µM | LC50 [7]: 74.1 µM | TGI [7]: 5.37 µM | inhibition [8]: inactive | Activity [9]: Active | Activity [10]: Active | GI50 [11]: 0.85 µM | LC50 (concentration killing 50% of starting cells) [11]: 74.1 µM | TGI [11]: 14.1 µM | GI50 [12]: 0.31 µM | LC50 [12]: 93.3 µM | TGI [12]: 28.2 µM | Activity [13]: Active | inhibition [14]: 49% | Activity [15]: 12.5% | GI50 [16]: 0.14 µM | TGI [16]: 50.1 µM | GI50 [17]: 0.18 µM | LC50 [17]: 50.1 µM | TGI [17]: 5.62 µM | GI50 [18]: 0.21 µM | TGI [18]: 16.2 µM | inhibition [19]: inactive | inhibition [20]: inactive | Activity [21]: Active | Activity [22]: Active | GI50 [23]: 0.23 µM | TGI [23]: 12 µM | CC50 [23]: 70.8 µM | TGI [24]: 53.7 µM | inhibition [25]: inactive | GI50 [26]: 0.11 µM | TGI [26]: 58.9 µM | inhibition [27]: inactive | Activity [28]: Active

O=C1Nc2ccc(Cl)cc2C1=Cc1c(-c2ccccn2)nc2sccn12 (mixture of isomers)
IC50 [3]: > 20 µM | GI50 [7]: 0.71 µM | LC50 [7]: 66.1 µM | TGI [7]: 22.4 µM | GI50 [11]: 1.62 µM | LC50 (concentration killing 50% of starting cells) [11]: 50.1 µM | TGI [11]: 17.4 µM | GI50 [12]: 1.78 µM | LC50 [12]: 58.9 µM | TGI [12]: 18.2 µM | inhibition [14]: 13% | GI50 [16]: 0.68 µM | TGI [16]: 11.8 µM | CC50 [16]: 51.3 µM | GI50 [17]: 0.45 µM | LC50 [17]: 42.7 µM | TGI [17]: 7.76 µM | GI50 [18]: 1.26 µM | LC50 (concentration killing 50% of cells) [18]: 47.9 µM | TGI [18]: 19.1 µM | GI50 [23]: 1.15 µM | TGI [23]: 10.5 µM | CC50 [23]: 43.6 µM | GI50 [24]: 0.28 µM | LC50 (concentration killing 50% of cells) [24]: 69.2 µM | TGI [24]: 7.08 µM | GI50 [26]: 0.52 µM | LC50 (concentration giving 50% net cell kill) [26]: 33.9 µM | TGI [26]: 10.5 µM

Cc1nn2c(/C=C3/C(=O)Nc4c3ccc3ccccc43)c(C)nc2s1
IC50 [3]: 16 µM | GI50 [7]: 0.39 µM | LC50 [7]: 46.8 µM | GI50 [11]: 0.91 µM | LC50 (concentration killing 50% of starting cells) [11]: 56.2 µM | TGI [11]: 11.8 µM | GI50 [12]: 0.87 µM | LC50 [12]: 74.1 µM | TGI [12]: 15.5 µM | inhibition [14]: 45% | GI50 [16]: 0.68 µM | TGI [16]: 17 µM | CC50 [16]: 70.8 µM | GI50 [17]: 0.3 µM | LC50 [17]: 75.9 µM | TGI [17]: 6.31 µM | GI50 [18]: 0.38 µM | LC50 (concentration killing 50% of cells) [18]: 15.1 µM | TGI [18]: 5.13 µM | GI50 [23]: 0.83 µM | TGI [23]: 10.5 µM | CC50 [23]: 56.2 µM | GI50 [24]: 0.17 µM | LC50 (concentration killing 50% of cells) [24]: 66.1 µM | TGI [24]: 3.31 µM | GI50 [26]: 0.35 µM | LC50 (concentration giving 50% net cell kill) [26]: 49 µM | TGI [26]: 6.61 µM
